Here are results for 2 compounds from ChEMBL document CHEMBL1255474, “Impact of different carbapenems and regimens of administration on resistance emergence for three isogenic Pseudomonas aeruginosa strains with differing mechanisms of resistance” (2010).

Assay [1] has as its system Pseudomonas aeruginosa. In words: Antimicrobial activity against wild type Pseudomonas aeruginosa PAO1 in hollow fiber system based pharmacokinetic-pharmacodynamic model assessed as reduction in bacterial count at 1 g administered at 4 hrs infusion regimen every 8 hrs by time-kill assay. Format: functional. The gist of the method: (§1)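 Hollow-fiber PK/PD model at 35°C, humidified. 15 ml late-log Mueller-Hinton II culture (circa 1 × 10^8 CFU/ml) per cartridge. Drug injected into the central reservoir by 0.5–4 h infusion every 6 or 8 h, run for 10 days. Samples taken at 0, 0.17, 1, 2, 3, 4, 6, 8 and 10 days, centrifuged and resuspended in saline to limit carryover. Counted on drug-free Mueller-Hinton II agar after 24 h at 35°C. Cell kill taken from counts at 24 h of exposure.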

In assay [2] the test system is Pseudomonas aeruginosa. Briefly: Antimicrobial activity against Pseudomonas aeruginosa PAO1 expressing derepressed chromosomal AmpC mutant by broth macrodilution method. Format: functional.
The subject of assay [3] is Pseudomonas aeruginosa. In words: Antimicrobial activity against oprD-deficient Pseudomonas aeruginosa PAO1 in hollow fiber system based pharmacokinetic-pharmacodynamic model assessed as reduction in bacterial count at 1 g administered at 4 hrs infusion regimen by time-kill assay. It is filed as functional. A digest of the protocol:
as §1

Assay [4] deals with Pseudomonas aeruginosa. Briefly: Antimicrobial activity against wild type Pseudomonas aeruginosa PAO1 by broth macrodilution method. It is filed as functional.
Assay [5] relates to Pseudomonas aeruginosa. In words: Antimicrobial activity against oprD-deficient Pseudomonas aeruginosa PAO1 in hollow fiber system based pharmacokinetic-pharmacodynamic model assessed as reduction in bacterial count at 500 mg administered at 1 hr infusion regimen every 8 hrs by time-kill assay. It is filed as functional. The gist of the method:
as §1

Assay [6] deals with Pseudomonas aeruginosa. In words: Antimicrobial activity against wild type Pseudomonas aeruginosa PAO1 in hollow fiber system based pharmacokinetic-pharmacodynamic model assessed as reduction in bacterial count at 500 mg administered at 1 hr infusion regimen every 8 hrs by time-kill assay. Format: functional. A digest of the protocol:
as §1

In assay [7] the test system is Pseudomonas aeruginosa. Briefly: Antimicrobial activity against oprD-deficient Pseudomonas aeruginosa PAO1 by broth macrodilution method. It is filed as functional.
The test system of assay [8] is Pseudomonas aeruginosa. Briefly: Antimicrobial activity against oprD-deficient Pseudomonas aeruginosa PAO1 in hollow fiber system based pharmacokinetic-pharmacodynamic model assessed as reduction in bacterial count at 1 g administered at 4 hrs infusion regimen every 8 hrs by time-kill assay. Format: functional, organism-based. The gist of the method: as §1
The subject of assay [9] is Pseudomonas aeruginosa. In words: Antimicrobial activity against oprD-deficient Pseudomonas aeruginosa PAO1 in hollow fiber system based pharmacokinetic-pharmacodynamic model assessed as reduction in bacterial count at 1 g administered at 1 hr infusion regimen every 8 hrs by time-kill assay. It is filed as functional. The gist of the method: as §1
In assay [10] the test system is Pseudomonas aeruginosa. Briefly: Antimicrobial activity against wild type Pseudomonas aeruginosa PAO1 in hollow fiber system based pharmacokinetic-pharmacodynamic model assessed as reduction in bacterial count at 500 mg administered at 4 hrs infusion regimen every 8 hrs by time-kill assay. It is filed as functional. A digest of the protocol: as §1

Molecules are shown by their SMILES. Values after ≈ are worked out from the molar mass of the structure shown. Active and inactive are the calls of the source. The rule behind the calls is not given here.

Regarding `C[C@@H](O)[C@H]1C(=O)N2C(C(=O)O)=C(S[C@@H]3CN[C@H](CNS(N)(=O)=O)C3)[C@H](C)[C@H]12` [DORIPENEM], the log10CFU/ml in [1] was 5.4; in assay [3], 4.24; in [5], 3.12; in assay [6] it was 3.71; in assay [9], 3.47; in [10] it was 4.07. For the same compound, the minimal inhibitory concentration (MIC) (commonly the lowest concentration found to suppress growth) in assay [2] was 2 µg/mL (≈ 4.76 µM); in assay [4], 1 µg/mL (≈ 2.38 µM); in assay [7], 2 µg/mL (≈ 4.76 µM). In assay [8], the outcome was Active.
As for `C[C@@H](O)[C@H]1C(=O)N2C(C(=O)O)=C(SCCNC=N)C[C@H]12` [IMIPENEM ANHYDROUS], the MIC in [2] amounted to 2 µg/mL (≈ 6.68 µM); in assay [4], 2 µg/mL (≈ 6.68 µM); in assay [7], 16 µg/mL (≈ 53.4 µM).
